Results: ChEMBL document CHEMBL5661979, “Pharmacological inhibition of BMK1 suppresses tumor growth through promyelocytic leukemia protein” (Cancer Cell, 2010)

Columns and labels:
[1] = Inhibition of SRC/FYN/YES in human HeLa cells lysate at 10 uM pre incubated for 15 mins followed by ATP acyl phosphate probe addition and measured after 10 mins by LC-MS/MS analysis relative to control; conditions: 25 min, condition cancer
[2] = target: Mitogen-activated protein kinase 14 (Homo sapiens, UniProt Q16539); assay: Inhibition of P38a in human HeLa cells lysate pre incubated for 15 mins followed by ATP acyl phosphate probe addition and measured after 10 mins by LC-MS/MS analysis; type: subcellular
Sequence of Mitogen-activated protein kinase 14 (Q16539 whole entry): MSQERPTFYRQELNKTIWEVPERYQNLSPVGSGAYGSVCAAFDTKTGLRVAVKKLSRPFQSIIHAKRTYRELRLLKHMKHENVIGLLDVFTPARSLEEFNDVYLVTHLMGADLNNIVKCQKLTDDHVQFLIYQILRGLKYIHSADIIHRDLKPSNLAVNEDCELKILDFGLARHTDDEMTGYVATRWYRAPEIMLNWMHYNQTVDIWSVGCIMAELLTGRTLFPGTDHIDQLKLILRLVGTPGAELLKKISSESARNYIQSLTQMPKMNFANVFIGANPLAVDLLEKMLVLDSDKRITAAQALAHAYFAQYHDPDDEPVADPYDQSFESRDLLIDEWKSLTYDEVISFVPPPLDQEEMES

[3] = target: T1, Serine/threonine-protein kinase mTOR (Homo sapiens, UniProt P42345); assay: Inhibition of FRAP in human HeLa cells lysate pre incubated for 15 mins followed by ATP acyl phosphate probe addition and measured after 10 mins by LC-MS/MS analysis; type: subcellular
[4] = target: Serine/threonine-protein kinase Nek8 (Homo sapiens) (UniProt Q86SG6); assay: Inhibition of NEK8 in human HeLa cells lysate at 10 uM pre incubated for 15 mins followed by ADP acyl phosphate probe addition and measured after 10 mins by LC-MS/MS analysis relative to control; type: subcellular; conditions: time 25.0 min
Sequence of Serine/threonine-protein kinase Nek8 (Homo sapiens) (Q86SG6 whole entry): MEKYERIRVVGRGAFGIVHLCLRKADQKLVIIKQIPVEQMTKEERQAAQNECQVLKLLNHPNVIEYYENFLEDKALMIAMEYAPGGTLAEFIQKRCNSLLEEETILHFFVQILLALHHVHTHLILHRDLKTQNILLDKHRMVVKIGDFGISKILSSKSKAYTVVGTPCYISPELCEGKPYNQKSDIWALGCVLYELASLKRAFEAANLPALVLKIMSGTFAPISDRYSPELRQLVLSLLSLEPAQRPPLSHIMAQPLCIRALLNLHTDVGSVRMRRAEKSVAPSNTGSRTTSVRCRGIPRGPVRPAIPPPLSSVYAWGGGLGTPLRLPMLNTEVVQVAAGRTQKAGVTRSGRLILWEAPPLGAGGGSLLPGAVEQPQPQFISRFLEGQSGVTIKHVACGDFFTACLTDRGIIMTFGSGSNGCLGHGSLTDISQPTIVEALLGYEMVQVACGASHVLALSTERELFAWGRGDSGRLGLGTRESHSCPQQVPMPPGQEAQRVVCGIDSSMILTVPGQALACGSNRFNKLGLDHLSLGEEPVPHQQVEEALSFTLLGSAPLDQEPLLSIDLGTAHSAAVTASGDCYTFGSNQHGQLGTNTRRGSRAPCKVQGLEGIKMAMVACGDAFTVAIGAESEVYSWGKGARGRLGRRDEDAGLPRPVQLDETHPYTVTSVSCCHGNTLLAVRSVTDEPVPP

[5] = target: T1, Serine/threonine-protein kinase mTOR; assay: Inhibition of FRAP in human HeLa cells lysate at 2 uM pre incubated for 15 mins followed by ATP acyl phosphate probe addition and measured after 10 mins by LC-MS/MS analysis relative to control; type: subcellular; conditions: time 25.0 min
[6] = target: T2, Calcium/calmodulin-dependent protein kinase type II subunit gamma (Homo sapiens, UniProt Q13555); assay: Inhibition of CAMK2g in human HeLa cells lysate at 50 uM pre incubated for 15 mins followed by ADP acyl phosphate probe addition and measured after 10 mins by LC-MS/MS analysis relative to control; type: subcellular; conditions: time 25.0 min
T2 sequence (Q13555 whole entry, the tested form may be a part): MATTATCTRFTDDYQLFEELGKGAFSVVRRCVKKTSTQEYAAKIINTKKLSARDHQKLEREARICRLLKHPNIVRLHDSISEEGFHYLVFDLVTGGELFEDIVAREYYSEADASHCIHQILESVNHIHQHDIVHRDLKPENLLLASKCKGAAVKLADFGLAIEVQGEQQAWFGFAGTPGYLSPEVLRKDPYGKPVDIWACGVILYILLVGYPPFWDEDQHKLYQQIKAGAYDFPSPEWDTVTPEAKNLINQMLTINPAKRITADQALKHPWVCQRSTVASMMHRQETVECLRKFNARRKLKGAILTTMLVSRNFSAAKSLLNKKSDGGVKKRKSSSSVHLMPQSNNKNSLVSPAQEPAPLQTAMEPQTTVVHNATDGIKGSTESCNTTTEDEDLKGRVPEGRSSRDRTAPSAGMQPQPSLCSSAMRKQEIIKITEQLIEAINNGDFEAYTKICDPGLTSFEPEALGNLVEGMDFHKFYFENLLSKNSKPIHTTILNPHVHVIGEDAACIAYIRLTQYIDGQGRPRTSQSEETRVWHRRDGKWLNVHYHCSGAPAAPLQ
How it was run: (§1)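 KiNativ-type profiling in HeLa lysate (5 mg/mL total protein). Lysate preincubated 15 min with inhibitor at 50, 10, 2, 0.8 or 0 μM, then ATP or ADP acylphosphate probe added (5 μM final) for 10 min. Reaction stopped with urea and analysed by targeted MS, using up to four fragment ions per kinase peptide-probe conjugate. % inhibition calculated against untreated lysate. Duplicate reactions.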

[7] = target: T2, Calcium/calmodulin-dependent protein kinase type II subunit gamma; assay: Inhibition of CAMK2g in human HeLa cells lysate pre incubated for 15 mins followed by ATP acyl phosphate probe addition and measured after 10 mins by LC-MS/MS analysis; type: subcellular
How it was run: (§2)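 KiNativ profiling in HeLa lysate (5 mg/mL total protein). Lysate incubated 15 min with inhibitor at 50, 10, 2, 0.8 or 0 μM. ATP or ADP acylphosphate probe then added (5 μM final) and reacted 10 min. Reaction stopped with urea and analysed by targeted MS, using up to four fragment ions per kinase peptide-probe conjugate. % inhibition taken against untreated lysate. Run in duplicate.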

[8] = target: Macrophage-stimulating protein receptor (Homo sapiens, UniProt Q04912); assay: Inhibition of RON in human HeLa cells lysate at 2 uM pre incubated for 15 mins followed by ADP acyl phosphate probe addition and measured after 10 mins by LC-MS/MS analysis relative to control; type: subcellular; conditions: time 25.0 min
[9] = target: T3, EKC/KEOPS complex subunit TP53RK (Homo sapiens) (UniProt Q96S44); assay: Inhibition of PRPK in human HeLa cells lysate at 10 uM pre incubated for 15 mins followed by ADP acyl phosphate probe addition and measured after 10 mins by LC-MS/MS analysis relative to control; type: subcellular; conditions: time 25.0 min
T3 sequence (whole entry): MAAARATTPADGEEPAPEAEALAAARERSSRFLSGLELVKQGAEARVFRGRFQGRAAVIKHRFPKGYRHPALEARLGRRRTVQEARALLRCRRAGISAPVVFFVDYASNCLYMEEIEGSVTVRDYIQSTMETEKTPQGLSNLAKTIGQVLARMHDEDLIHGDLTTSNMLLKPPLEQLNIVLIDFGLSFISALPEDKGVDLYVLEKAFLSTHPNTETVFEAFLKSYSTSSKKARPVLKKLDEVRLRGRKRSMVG

[10] = target: Cyclin-dependent kinase 10 (Homo sapiens, UniProt Q15131); assay: Inhibition of CDK10 in human HeLa cells lysate at 10 uM pre incubated for 15 mins followed by ATP acyl phosphate probe addition and measured after 10 mins by LC-MS/MS analysis relative to control; type: subcellular; conditions: time 25.0 min; how it was run: as §2
Sequence of Cyclin-dependent kinase 10 (Q15131 whole entry): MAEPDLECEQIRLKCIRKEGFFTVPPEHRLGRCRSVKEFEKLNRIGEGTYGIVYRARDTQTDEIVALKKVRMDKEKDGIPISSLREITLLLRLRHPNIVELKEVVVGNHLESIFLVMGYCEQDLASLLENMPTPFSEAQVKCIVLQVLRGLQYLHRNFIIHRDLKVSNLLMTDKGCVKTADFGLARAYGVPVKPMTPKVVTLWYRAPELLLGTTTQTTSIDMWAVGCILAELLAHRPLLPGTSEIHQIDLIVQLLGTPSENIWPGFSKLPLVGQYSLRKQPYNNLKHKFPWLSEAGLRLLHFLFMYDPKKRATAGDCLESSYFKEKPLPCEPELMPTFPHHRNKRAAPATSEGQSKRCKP

[11] = target: Mitogen-activated protein kinase kinase kinase 5 (Homo sapiens) (UniProt Q99683); assay: Inhibition of MAP3K5 in human HeLa cells lysate at 2 uM pre incubated for 15 mins followed by ATP acyl phosphate probe addition and measured after 10 mins by LC-MS/MS analysis relative to control; type: subcellular; conditions: time 25.0 min
Sequence of Mitogen-activated protein kinase kinase kinase 5 (Homo sapiens) (Q99683 whole entry): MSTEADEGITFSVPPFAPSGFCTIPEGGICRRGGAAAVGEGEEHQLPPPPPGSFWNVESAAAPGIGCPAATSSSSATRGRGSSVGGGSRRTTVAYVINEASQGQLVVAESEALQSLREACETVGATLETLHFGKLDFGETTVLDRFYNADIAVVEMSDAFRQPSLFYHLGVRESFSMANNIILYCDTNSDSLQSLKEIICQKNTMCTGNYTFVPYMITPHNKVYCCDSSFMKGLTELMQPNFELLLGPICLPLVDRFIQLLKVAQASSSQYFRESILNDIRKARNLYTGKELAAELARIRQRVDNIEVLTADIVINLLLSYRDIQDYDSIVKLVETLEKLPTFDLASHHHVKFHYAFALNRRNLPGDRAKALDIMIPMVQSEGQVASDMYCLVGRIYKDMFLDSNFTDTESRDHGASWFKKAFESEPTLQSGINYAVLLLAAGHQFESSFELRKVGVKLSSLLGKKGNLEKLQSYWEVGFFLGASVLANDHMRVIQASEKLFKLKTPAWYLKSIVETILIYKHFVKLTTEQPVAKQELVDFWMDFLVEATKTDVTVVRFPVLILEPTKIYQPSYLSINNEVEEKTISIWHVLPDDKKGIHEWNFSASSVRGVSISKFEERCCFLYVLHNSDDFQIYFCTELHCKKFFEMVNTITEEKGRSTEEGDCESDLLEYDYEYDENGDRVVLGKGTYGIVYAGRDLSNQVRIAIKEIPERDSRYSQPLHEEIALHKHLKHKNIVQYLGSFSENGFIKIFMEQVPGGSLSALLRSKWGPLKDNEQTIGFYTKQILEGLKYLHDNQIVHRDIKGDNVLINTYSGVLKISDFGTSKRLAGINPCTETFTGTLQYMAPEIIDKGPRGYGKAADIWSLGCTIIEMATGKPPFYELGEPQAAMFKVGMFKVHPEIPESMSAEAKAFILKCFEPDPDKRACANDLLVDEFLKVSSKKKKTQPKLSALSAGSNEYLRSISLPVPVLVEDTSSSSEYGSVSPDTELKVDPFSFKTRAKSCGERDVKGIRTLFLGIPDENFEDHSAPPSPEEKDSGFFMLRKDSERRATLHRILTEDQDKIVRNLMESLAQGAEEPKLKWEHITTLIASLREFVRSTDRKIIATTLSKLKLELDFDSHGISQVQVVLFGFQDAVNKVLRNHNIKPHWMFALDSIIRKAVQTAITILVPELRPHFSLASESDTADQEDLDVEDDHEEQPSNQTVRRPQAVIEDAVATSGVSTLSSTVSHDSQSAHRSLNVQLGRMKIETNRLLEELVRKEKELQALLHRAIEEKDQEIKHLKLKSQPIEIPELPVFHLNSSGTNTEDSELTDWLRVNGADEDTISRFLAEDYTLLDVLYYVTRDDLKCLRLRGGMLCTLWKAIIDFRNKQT

[12] = target: Epidermal growth factor receptor (Homo sapiens, UniProt P00533); assay: Inhibition of EGFR in human HeLa cells lysate at 10 uM pre incubated for 15 mins followed by ADP acyl phosphate probe addition and measured after 10 mins by LC-MS/MS analysis relative to control; type: subcellular; conditions: time 25.0 min
Scaffold protein ILK = Scaffold protein ILK (Homo sapiens, UniProt Q13418); assay: Inhibition of ILK in human HeLa cells lysate pre incubated for 15 mins followed by ATP acyl phosphate probe addition and measured after 10 mins by LC-MS/MS analysis; type: subcellular
Sequence of Scaffold protein ILK (Q13418 whole entry): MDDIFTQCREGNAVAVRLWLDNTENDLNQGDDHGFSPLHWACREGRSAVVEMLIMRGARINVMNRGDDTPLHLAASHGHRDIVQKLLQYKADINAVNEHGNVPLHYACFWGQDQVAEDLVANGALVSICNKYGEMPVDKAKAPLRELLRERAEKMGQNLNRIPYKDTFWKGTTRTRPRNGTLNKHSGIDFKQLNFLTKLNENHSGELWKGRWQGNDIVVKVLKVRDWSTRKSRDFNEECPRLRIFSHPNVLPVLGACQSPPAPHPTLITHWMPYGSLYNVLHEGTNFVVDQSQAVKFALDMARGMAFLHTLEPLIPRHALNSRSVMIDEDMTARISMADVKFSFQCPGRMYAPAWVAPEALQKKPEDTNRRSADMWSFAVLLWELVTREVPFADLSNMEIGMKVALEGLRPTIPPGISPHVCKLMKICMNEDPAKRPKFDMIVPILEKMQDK

[13] = target: T4, Serine/threonine-protein kinase 4 (Homo sapiens) (UniProt Q13043); assay: Inhibition of MST1 in human HeLa cells lysate at 50 uM pre incubated for 15 mins followed by ADP acyl phosphate probe addition and measured after 10 mins by LC-MS/MS analysis relative to control; type: subcellular; conditions: time 25.0 min
T4 sequence (whole entry): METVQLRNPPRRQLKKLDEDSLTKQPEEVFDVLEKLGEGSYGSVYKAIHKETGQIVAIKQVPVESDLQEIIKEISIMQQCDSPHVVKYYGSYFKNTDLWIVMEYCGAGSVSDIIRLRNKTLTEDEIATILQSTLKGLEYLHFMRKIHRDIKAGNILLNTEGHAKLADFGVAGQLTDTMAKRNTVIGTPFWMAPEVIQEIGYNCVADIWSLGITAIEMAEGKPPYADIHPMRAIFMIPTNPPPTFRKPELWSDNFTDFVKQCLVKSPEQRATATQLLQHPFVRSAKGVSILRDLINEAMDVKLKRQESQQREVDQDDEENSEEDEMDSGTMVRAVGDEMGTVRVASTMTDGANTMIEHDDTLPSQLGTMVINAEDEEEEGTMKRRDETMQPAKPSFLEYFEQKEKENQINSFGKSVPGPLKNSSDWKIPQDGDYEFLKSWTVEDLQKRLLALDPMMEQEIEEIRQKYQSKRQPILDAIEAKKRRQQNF

Aurora kinase A = Aurora kinase A (Homo sapiens, UniProt O14965); assay: Inhibition of AURA in human HeLa cells lysate pre incubated for 15 mins followed by ATP acyl phosphate probe addition and measured after 10 mins by LC-MS/MS analysis; type: subcellular; how it was run: as §1
Sequence of Aurora kinase A (O14965 whole entry): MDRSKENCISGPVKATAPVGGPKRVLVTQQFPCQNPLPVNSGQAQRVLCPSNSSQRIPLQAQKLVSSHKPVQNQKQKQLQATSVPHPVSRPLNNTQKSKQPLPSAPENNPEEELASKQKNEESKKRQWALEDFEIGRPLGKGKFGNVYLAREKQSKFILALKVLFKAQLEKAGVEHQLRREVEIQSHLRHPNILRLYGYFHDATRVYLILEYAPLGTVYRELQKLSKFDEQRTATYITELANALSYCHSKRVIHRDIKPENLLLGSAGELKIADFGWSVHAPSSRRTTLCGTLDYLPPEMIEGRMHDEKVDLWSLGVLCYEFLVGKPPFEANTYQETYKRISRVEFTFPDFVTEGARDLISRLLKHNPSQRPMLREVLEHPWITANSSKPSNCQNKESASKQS

[14] = target: Cyclin-dependent kinase 9 (Homo sapiens, UniProt P50750); assay: Inhibition of CDK9 in human HeLa cells lysate at 2 uM pre incubated for 15 mins followed by ADP acyl phosphate probe addition and measured after 10 mins by LC-MS/MS analysis relative to control; type: subcellular; conditions: time 25.0 min; how it was run: as §2
Sequence of Cyclin-dependent kinase 9 (P50750 whole entry): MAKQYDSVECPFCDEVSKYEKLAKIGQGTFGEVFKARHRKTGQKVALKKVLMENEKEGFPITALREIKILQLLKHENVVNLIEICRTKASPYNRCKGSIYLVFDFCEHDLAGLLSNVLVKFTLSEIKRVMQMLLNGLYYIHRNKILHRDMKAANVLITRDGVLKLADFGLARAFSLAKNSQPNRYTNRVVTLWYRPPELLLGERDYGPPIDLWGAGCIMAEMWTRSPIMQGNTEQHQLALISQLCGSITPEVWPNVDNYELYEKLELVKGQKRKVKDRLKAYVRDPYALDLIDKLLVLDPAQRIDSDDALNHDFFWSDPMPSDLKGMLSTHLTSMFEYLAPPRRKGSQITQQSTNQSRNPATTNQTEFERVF

[15] = Toxicity in C57Bl/6 mouse assessed as effect on creatinine level at 50 mg/kg, ip for 14 days (reference value: < 0.2 mg/dl); type: organism-based; conditions: in vivo, 336 h, time 14 day
[16] = target: Serine/threonine-protein kinase ATR (Homo sapiens, UniProt Q13535); assay: Inhibition of ATR in human HeLa cells lysate at 50 uM pre incubated for 15 mins followed by ATP acyl phosphate probe addition and measured after 10 mins by LC-MS/MS analysis relative to control; type: subcellular; conditions: time 25.0 min; how it was run: as §1

## CCOc1cc(N2CCC(O)CC2)ccc1Nc1ncc2c(n1)N(C)c1ccccc1C(=O)N2C
[1]
  inhibition at 10 µM: -68.3%
[2]
  IC50: > 50 µM
[3]
  IC50: > 50 µM
[4]
  inhibition: -0.8%
[5]
  inhibition: 4.6%
[6]
  inhibition: 14.1%
[7]
  IC50: > 50 µM
[8]
  inhibition: 23.7%
[9]
  inhibition: 13.5%
[10]
  inhibition: -3.2%
[11]
  inhibition: -6.5%
[12]
  inhibition: 9.9%
Scaffold protein ILK
  IC50: > 50 µM
[13]
  inhibition: 10.2%
Aurora kinase A
  IC50: > 50 µM
[14]
  inhibition: 0.8%
[15]
  Activity: < 0.2 mg/dL
[16]
  inhibition: 13.9%
